Assay results taken from ChEMBL document CHEMBL1125451, “Structure-activity studies of a novel bicyclic oxytocin antagonist” (J Med Chem, 1992).
Active and inactive are the calls of the source. The calls are words filed in the database; no cut-off is given here. Numbered stars: 1 amine (or outer) side, 2 acyl side, 3 side chain; on linkers, the order of the positions; unused ones are H or OH. Bridge positions count the residues as written; N and C are the ends. Square brackets hold non-standard residues; d marks the D form. Peptide text beside a SMILES is read from it. * marks the point of attachment. X1 = CC(C)(CC(=O)[*:1])S[*:2]; Mpa = O=C(O)CCS; For = O=C*

How the values were obtained:
Rattus norvegicus [1] = assay: In vivo pressor activity by vasopressin assay in rats(inactive up to dose 2*10e-2); type: functional
Rattus norvegicus [2] = assay: (§1) In vivo oxytocin antagonistic activity […] was determined by galactogogic assay; type: functional
Rattus norvegicus [3] = assay: (§2) In vivo pressor activity by vasopressin assay in rats; type: functional
Rattus norvegicus [4] = assay: In vivo pressor activity by vasopressin assay in rats; o = inactive up to dose 2*10e-2; type: functional, organism-based
Rattus norvegicus [5] = species: Rattus norvegicus; assay: In vitro oxytocin antagonistic activity against rat uterine strips; o = inactive up to dose 2*10e-2; type: functional
In short: (§3)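 Isolated uterine strips from Wistar rats estrogenized 24-48 h beforehand, tested in Munsick's solution by the Holton method. Cumulative oxytocin dose-response curves were constructed, with antagonist added to the bath 1 min before the oxytocin curve was started. Antagonism expressed as pA2.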

Rattus norvegicus [6] = species: Rattus norvegicus; assay: In vitro oxytocin antagonistic activity against rat uterine strips; type: functional; conditions: read-out: pA2 (converted); in short: as §3
Oxytocin receptor = biological target: T1, Oxytocin receptor (Rattus norvegicus, UniProt P70536); assay: In vitro Oxytocin receptor antagonistic activity against rat uterine strips; type: functional; conditions: read-out: pA2 (converted); in short: as §3
T1 sequence (P70536 whole entry): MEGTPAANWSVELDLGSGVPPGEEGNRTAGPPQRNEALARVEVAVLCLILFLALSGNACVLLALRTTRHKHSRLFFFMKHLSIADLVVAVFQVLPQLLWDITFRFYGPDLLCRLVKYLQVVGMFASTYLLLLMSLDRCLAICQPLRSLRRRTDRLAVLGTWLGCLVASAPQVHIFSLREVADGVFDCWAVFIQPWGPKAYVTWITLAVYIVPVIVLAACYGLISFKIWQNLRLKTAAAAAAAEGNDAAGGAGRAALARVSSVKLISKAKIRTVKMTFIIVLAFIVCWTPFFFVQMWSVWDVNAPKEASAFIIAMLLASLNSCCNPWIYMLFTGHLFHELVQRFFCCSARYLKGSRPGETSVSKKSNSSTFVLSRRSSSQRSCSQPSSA

Rattus norvegicus [7] = assay: as §2; type: functional, organism-based; conditions: read-out: pA2 (converted)
Rattus norvegicus [8] = assay: as §1; type: functional, organism-based; conditions: read-out: pA2 (converted)

CC[C@H](C)[C@@H]1NC(=O)[C@H](Cc2ccc(O)cc2)NC(=O)[C@@H](N)C(C)(C)SSC[C@@H](C(=O)N2CCC[C@H]2C(=O)N[C@@H](CC(C)C)C(=O)NCC(N)=O)NC(=O)[C@H](CC(N)=O)NC(=O)[C@H](CCC(N)=O)NC1=O
Activity (Rattus norvegicus [1]): 0 IU mg-1

CC[C@H](C)[C@@H]1NC(=O)[C@H](Cc2ccc(O)cc2)NC(=O)CCSSC[C@@H](C(=O)N2CCC[C@H]2C(=O)N[C@@H](CC(C)C)C(=O)NCC(N)=O)NC(=O)[C@H](CC(N)=O)NC(=O)[C@H](CCC(N)=O)NC1=O
Activity (Rattus norvegicus [2]): 541 IU mg-1 | Activity (Rattus norvegicus [3]): 1.44 IU mg-1

CC[C@H](C)[C@@H]1NC(=O)[C@H](Cc2ccc(O)cc2)NC(=O)CCSSC[C@@H](C(=O)N2CCC[C@H]2C(=O)N[C@@H](CCCCNC=O)C(=O)NCC(N)=O)NC(=O)[C@H](CC(N)=O)NC(=O)[C@H](CCC(=O)O)NC1=O
Activity (Rattus norvegicus [2]): 8 IU mg-1

CC[C@H](C)[C@@H]1NC(=O)[C@H](Cc2ccc(O)cc2)NC(=O)CCSSC[C@@H](C(=O)N2CCC[C@H]2C(=O)N[C@@H](CCCCNC=O)C(=O)NCC(N)=O)NC(=O)[C@H](CC(N)=O)NC(=O)[C@H](CCC(N)=O)NC1=O
Activity (Rattus norvegicus [2]): 517 IU mg-1 | Activity (Rattus norvegicus [3]): 101.6 IU mg-1

CC[C@H](C)[C@@H]1NC(=O)[C@H](Cc2ccc(O)cc2)NC(=O)CCSSC[C@@H](C(=O)N2CCC[C@H]2C(=O)N[C@@H](CCCCN)C(=O)NCC(N)=O)NC(=O)[C@H](CC(N)=O)NC(=O)[C@H](CCC(N)=O)NC1=O
Activity (Rattus norvegicus [2]): 272 IU mg-1 | Activity (Rattus norvegicus [3]): 368 IU mg-1

CC[C@H](C)[C@@H]1NC(=O)[C@H](Cc2ccc(O)cc2)NC(=O)CCSSC[C@@H](C(=O)N2CCC[C@H]2C(=O)N[C@@H](CCCCN)C(=O)NCC(N)=O)NC(=O)[C@H](CC(N)=O)NC(=O)[C@H](CCC(=O)O)NC1=O
Activity (Rattus norvegicus [2]): 9.1 IU mg-1 | Activity (Rattus norvegicus [3]): 0.1 IU mg-1

CC[C@@H](C)[C@@H]1NC(=O)[C@@H](Cc2ccc(O)cc2)NC(=O)CCSSC[C@@H](C(=O)N2CCC[C@@H]2C(=O)N[C@@H](CCCCNC=O)C(=O)NCC(N)=O)NC(=O)[C@H](CC(N)=O)NC(=O)[C@@H](CCC(=O)O)NC1=O
Activity (Rattus norvegicus [4]): inactive | Activity (Rattus norvegicus [5]): inactive

CC[C@H](C)[C@@H]1NC(=O)[C@H](Cc2ccc(O)cc2)NC(=O)CC(C)(C)SSC[C@@H](C(=O)N2CCC[C@H]2C(=O)N[C@@H](CCCCNC=O)C(=O)NCC(N)=O)NC(=O)[C@H](CC(N)=O)NC(=O)[C@H](CCC(=O)O)NC1=O (YIENCPK(For)G-NH2; linker N-5 via X1)
Kb (Rattus norvegicus [6]): 7940 nM

CC[C@H](C)[C@@H]1NC(=O)[C@H](Cc2ccc(O)cc2)NC(=O)CC(C)(C)SSC[C@@H](C(=O)N2CCC[C@H]2C(=O)N[C@@H](CCCCN)C(=O)NCC(N)=O)NC(=O)[C@H](CC(N)=O)NC(=O)[C@H](CCC(=O)O)NC1=O (YIENCPKG-NH2; linker N-5 via X1) [listing 1 of 2 here]
Kb (Oxytocin receptor): 1580 nM

CC[C@H](C)[C@@H]1NC(=O)[C@H](Cc2ccc(O)cc2)NC(=O)CC(C)(C)SSC[C@@H](C(=O)N2CCC[C@H]2C(=O)N[C@@H](CCCCN)C(=O)NCC(N)=O)NC(=O)[C@H](CC(N)=O)NC(=O)[C@H](CCC(=O)O)NC1=O (YIENCPKG-NH2; linker N-5 via X1) [listing 2 of 2 here]
Activity (Rattus norvegicus [2]): <0.01 IU mg-1 | Activity (Rattus norvegicus [3]): 0 IU mg-1

CC[C@H](C)[C@@H]1NC(=O)[C@H](Cc2ccc(O)cc2)NC(=O)CC(C)(C)SSC[C@@H](C(=O)N2CCC[C@H]2C(=O)N[C@@H](CCCCNC=O)C(=O)NCC(N)=O)NC(=O)[C@H](CC(N)=O)NC(=O)[C@H](CCC(N)=O)NC1=O (YIQNCPK(For)G-NH2; linker N-5 via X1) [listing 1 of 2 here]
Kb (Rattus norvegicus [7]): 631 nM | Kb (Rattus norvegicus [6]): 39.8 nM

CC[C@H](C)[C@@H]1NC(=O)[C@H](Cc2ccc(O)cc2)NC(=O)CC(C)(C)SSC[C@@H](C(=O)N2CCC[C@H]2C(=O)N[C@@H](CCCCNC=O)C(=O)NCC(N)=O)NC(=O)[C@H](CC(N)=O)NC(=O)[C@H](CCC(N)=O)NC1=O (YIQNCPK(For)G-NH2; linker N-5 via X1) [listing 2 of 2 here]
Activity (Rattus norvegicus [2]): 1.1 IU mg-1

CC[C@H](C)[C@@H]1NC(=O)[C@H](Cc2ccc(O)cc2)NC(=O)CC(C)(C)SSC[C@@H](C(=O)N2CCC[C@H]2C(=O)N[C@@H](CCCCN)C(=O)NCC(N)=O)NC(=O)[C@H](CC(N)=O)NC(=O)[C@H](CCC(N)=O)NC1=O (YIQNCPKG-NH2; linker N-5 via X1)
Kb (Oxytocin receptor): 16.6 nM

CC[C@H](C)[C@@H]1NC(=O)[C@H](Cc2ccc(O)cc2)NC(=O)CC(C)(C)SSC[C@@H](C(=O)N2CCC[C@H]2C(=O)N[C@@H](CC(C)C)C(=O)NCC(N)=O)NC(=O)[C@H](CC(N)=O)NC(=O)[C@H](CCC(N)=O)NC1=O (YIQNCPLG-NH2; linker N-5 via X1)
Kb (Rattus norvegicus [7]): 537 nM | Kb (Rattus norvegicus [6]): 115 nM

CC[C@H](C)[C@@H]1NC(=O)[C@H](Cc2ccc(O)cc2)NC(=O)CCSSC[C@@H]2NC(=O)[C@H](CC(N)=O)NC(=O)[C@H](CCC(=O)NCCCC[C@@H](C(=O)NCC(N)=O)NC(=O)[C@@H]3CCCN3C2=O)NC1=O ([Mpa]YIENCPKG-NH2; disulfide 1-6; lactam 4-8) [listing 1 of 2 here]
Kb (Oxytocin receptor): 6.31 nM | Kb (Rattus norvegicus [8]): 1000 nM

CC[C@H](C)[C@@H]1NC(=O)[C@H](Cc2ccc(O)cc2)NC(=O)CCSSC[C@@H]2NC(=O)[C@H](CC(N)=O)NC(=O)[C@H](CCC(=O)NCCCC[C@@H](C(=O)NCC(N)=O)NC(=O)[C@@H]3CCCN3C2=O)NC1=O ([Mpa]YIENCPKG-NH2; disulfide 1-6; lactam 4-8) [listing 2 of 2 here]
Activity (Rattus norvegicus [3]): 0.1 IU mg-1

CC[C@H](C)[C@@H]1NC(=O)[C@H](Cc2ccc(O)cc2)NC(=O)[C@@H](N)CSSC[C@@H](C(=O)N2CCC[C@H]2C(=O)N[C@@H](CC(C)C)C(=O)NCC(N)=O)NC(=O)[C@H](CC(N)=O)NC(=O)[C@H](CCC(N)=O)NC1=O [OXYTOCIN]
Activity (Rattus norvegicus [2]): 450 IU mg-1 | Activity (Rattus norvegicus [3]): 3.1 IU mg-1
